Measured values taken from ChEMBL document CHEMBL1128221 (J Med Chem, 1995).
Active and inactive are the calls of the source. The rule behind the calls is not given here.

T1: Carboxypeptidase G2 (Pseudomonas aeruginosa (strain ATCC 15692 / PAO1 / 1C / PRS 101 / LMG12228)) (UniProt Q9I056)
T1 sequence (whole entry): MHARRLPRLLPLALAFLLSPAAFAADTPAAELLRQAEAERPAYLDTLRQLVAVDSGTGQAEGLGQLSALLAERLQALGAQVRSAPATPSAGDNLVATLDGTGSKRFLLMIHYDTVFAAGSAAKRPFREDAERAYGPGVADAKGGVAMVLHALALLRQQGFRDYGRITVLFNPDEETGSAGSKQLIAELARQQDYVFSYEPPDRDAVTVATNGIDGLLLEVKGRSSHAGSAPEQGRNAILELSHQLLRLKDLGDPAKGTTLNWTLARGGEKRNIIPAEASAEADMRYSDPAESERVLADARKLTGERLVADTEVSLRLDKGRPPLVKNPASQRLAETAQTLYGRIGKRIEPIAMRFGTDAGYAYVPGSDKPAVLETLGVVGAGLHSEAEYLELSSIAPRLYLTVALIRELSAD


Assays:
[1] = molecular target: T1, Carboxypeptidase G2 (Pseudomonas aeruginosa (strain ATCC 15692 / PAO1 / 1C / PRS 101 / LMG12228)); assay: Ratio of kcat/Km for carboxypeptidase G2 activity
Method in brief: (§1)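 CPG2 cleavage of the glutamate oxycarbonyl/carbamoyl bond was followed spectrophotometrically. Prodrug and drug were scanned at 200–350 nm, and the wavelength of maximal absorbance difference was chosen. Initial rates of conversion were measured over a range of prodrug and CPG2 concentrations. KM and Vmax came from Michaelis–Menten fits. kcat was Vmax divided by the CPG2 concentration in the reaction.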

[2] = Half life was reported; type: ADME
Method in brief: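 Hydrolysis of the chloroethyl mustard groups was measured in phosphate buffer, pH 7.4, at 37 °C. Products were separated by HPLC on a 25 cm ODS column. t1/2 was calculated with a standard kinetic program. The method was not applied to bromo, iodo or mesyl mustards.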

[3] = tested on: LoVo; assay: Cytotoxicity against colorectal tumor cell line LoVo 1 hour after incubation.; type: functional, cell-based; details: Homo sapiens
Method in brief: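 LoVo colorectal cells (2.5 × 10^3/well) were exposed to a range of prodrug or parent drug concentrations for 1 h, then washed. The cells were grown a further 3 days at 37 °C, fixed, and stained with sulforhodamine B to measure cellular protein. Treated wells were compared with untreated controls to give IC50. The ratio is prodrug IC50 over drug IC50.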

[4] = molecular target: T1, Carboxypeptidase G2 (Pseudomonas aeruginosa (strain ATCC 15692 / PAO1 / 1C / PRS 101 / LMG12228)); assay: (§2) Ability to act as substrate for Carboxypeptidase G2; method in brief: as §1
[5] = molecular target: T1, Carboxypeptidase G2 (Pseudomonas aeruginosa (strain ATCC 15692 / PAO1 / 1C / PRS 101 / LMG12228)); assay: Ratio of kcat/Km for carboxypeptidase G2; Not substrate; method in brief: as §1
[6] = molecular target: T1, Carboxypeptidase G2 (Pseudomonas aeruginosa (strain ATCC 15692 / PAO1 / 1C / PRS 101 / LMG12228)); assay: (§3) Ability to act as substrate for Carboxypeptidase G2; Not substrate; method in brief: as §1
[7] = molecular target: T1, Carboxypeptidase G2 (Pseudomonas aeruginosa (strain ATCC 15692 / PAO1 / 1C / PRS 101 / LMG12228)); assay: (§4) Ability to act as substrate for Carboxypeptidase G2; unstable; method in brief: as §1
[8] = molecular target: T1, Carboxypeptidase G2 (Pseudomonas aeruginosa (strain ATCC 15692 / PAO1 / 1C / PRS 101 / LMG12228)); assay: Ratio of kcat/Km for carboxypeptidase G2; unstable; method in brief: as §1
[9] = substrate: O=C(O)CC[C@H](NC(=O)Oc1ccc(N(CCBr)CCBr)c(F)c1)C(=O)O; assay: as §3; method in brief: as §1
[10] = substrate: O=C(O)CC[C@H](NC(=O)Oc1ccc(N(CCCl)CCCl)c(Cl)c1)C(=O)O; assay: as §3; method in brief: as §1
[11] = substrate: O=C(O)CC[C@H](NC(=O)Oc1ccc(N(CCI)CCI)c(F)c1)C(=O)O; assay: as §3; method in brief: as §1
[12] = substrate: O=C(O)CC[C@H](NC(=O)Oc1ccc(N(CCCl)CCCl)c(F)c1)C(=O)O; assay: as §4; method in brief: as §1
[13] = substrate: O=C(O)CC[C@H](NC(=O)Nc1ccc(N(CCCl)CCCl)c(Cl)c1)C(=O)O; assay: as §2; method in brief: as §1
[14] = substrate: N#Cc1cc(NC(=O)N[C@@H](CCC(=O)O)C(=O)O)ccc1N(CCCl)CCCl; assay: as §2; method in brief: as §1
[15] = substrate: Cc1cc(OC(=O)N[C@@H](CCC(=O)O)C(=O)O)ccc1N(CCCl)CCCl; assay: as §2; method in brief: as §1
[16] = substrate: CC(C)c1cc(OC(=O)N[C@@H](CCC(=O)O)C(=O)O)ccc1N(CCCl)CCCl; assay: as §2; method in brief: as §1
[17] = substrate: O=C(O)CC[C@H](NC(=O)Nc1ccc(N(CCBr)CCBr)c(F)c1)C(=O)O; assay: as §2; method in brief: as §1
[18] = substrate: O=C(O)CC[C@H](NC(=O)Nc1ccc(N(CCCl)CCCl)c(F)c1)C(=O)O; assay: as §2; method in brief: as §1
[19] = substrate: Cc1cc(N(CCCl)CCCl)ccc1OC(=O)N[C@@H](CCC(=O)O)C(=O)O; assay: as §2; method in brief: as §1
[20] = substrate: O=C(O)CC[C@H](NC(=O)Oc1ccc(N(CCI)CCI)cc1)C(=O)O; assay: as §2; method in brief: as §1
[21] = substrate: O=C(O)CC[C@H](NC(=O)Oc1ccc(N(CCCl)CCCl)cc1Cl)C(=O)O; assay: as §2; method in brief: as §1
[22] = substrate: O=C(O)CC[C@H](NC(=O)Oc1ccc(N(CCBr)CCBr)cc1)C(=O)O; assay: as §2; method in brief: as §1

Molecule | Ratio [1] | half-life [2] [min] | IC50 [3] [µM] | k cat [4] [s⁻¹] | other results
O=C(O)CC[C@H](NC(=O)Nc1ccc(N(CCCl)CCCl)c(Cl)c1)C(=O)O | 7.8 | 2.8 | 330 | 9.4 | 
O=C(O)CC[C@H](NC(=O)Oc1ccc(N(CCCl)CCCl)c(Cl)c1)C(=O)O |  | 1.7 | 9.4 |  | Ratio [5]: inactive; k cat [6]: Not substrate
Cc1cc(OC(=O)N[C@@H](CCC(=O)O)C(=O)O)ccc1N(CCCl)CCCl | 2.3 | 1.6 | 116 | 30 | 
CC(C)c1cc(OC(=O)N[C@@H](CCC(=O)O)C(=O)O)ccc1N(CCCl)CCCl | 0.2 | 2.2 | 36.7 | 12.6 | 
O=C(O)CC[C@H](NC(=O)Oc1ccc(N(CCBr)CCBr)c(F)c1)C(=O)O |  |  | 46.2 |  | Ratio [5]: inactive; k cat [6]: Not substrate
O=C(O)CC[C@H](NC(=O)Oc1ccc(N(CCI)CCI)c(F)c1)C(=O)O |  |  | 24.5 |  | Ratio [5]: inactive; k cat [6]: Not substrate
O=C(O)CC[C@H](NC(=O)Nc1ccc(N(CCCl)CCCl)c(F)c1)C(=O)O | 3.4 | 6.8 | > 500 | 9.3 | 
Cc1cc(N(CCCl)CCCl)ccc1OC(=O)N[C@@H](CCC(=O)O)C(=O)O | 0.6 | 33 | 437 | 13 | 
O=C(O)CC[C@H](NC(=O)Oc1ccc(N(CCBr)CCBr)cc1)C(=O)O |  |  | 9.4 | 60 | 
O=C(O)CC[C@H](NC(=O)Oc1ccc(N(CCI)CCI)cc1)C(=O)O | 14.8 |  | 47.2 | 29.5 | 
O=C(O)CC[C@H](NC(=O)Oc1ccc(N(CCCl)CCCl)c(F)c1)C(=O)O |  | 19 | 53 |  | k cat [7]: Unstable; Ratio [8]: Unstable
O=C(O)CC[C@H](NC(=O)Oc1ccc(N(CCCl)CCCl)cc1Cl)C(=O)O | 0.7 | 186 | 86.7 | 50.5 | 
O=C(O)CC[C@H](NC(=O)Nc1ccc(N(CCBr)CCBr)c(F)c1)C(=O)O | 2.7 |  | 298 | 14.5 | 
N#Cc1cc(NC(=O)N[C@@H](CCC(=O)O)C(=O)O)ccc1N(CCCl)CCCl | 1 | 61 | > 500 | 8.4 | 
Carboxypeptidase G2 (Pseudomonas aeruginosa (strain ATCC 15692 / PAO1 / 1C / PRS 101 / LMG12228)), Q9I056 (protein) MHARRLPRLLPLALAFLLSPAAFAADTPAAELLRQAEAERPAYLDTLRQLVAVDSGTGQAEGLGQLSALLAERLQALGAQVRSAPATPSAGDNLVATLDGTGSKRFLLMIHYDTVFAAGSAAKRPFREDAERAYGPGVADAKGGVAMVLHALALLRQQGFRDYGRITVLFNPDEETGSAGSKQLIAELARQQDYVFSYEPPDRDAVTVATNGIDGLLLEVKGRSSHAGSAPEQGRNAILELSHQLLRLKDLGDPAKGTTLNWTLARGGEKRNIIPAEASAEADMRYSDPAESERVLADARKLTGERLVADTEVSLRLDKGRPPLVKNPASQRLAETAQTLYGRIGKRIEPIAMRFGTDAGYAYVPGSDKPAVLETLGVVGAGLHSEAEYLELSSIAPRLYLTVALIRELSAD |  |  |  |  | Km [9]: Not substrate; Km [10]: Not substrate; Km [11]: Not substrate; Km [12]: Unstable; Km [13]: 1.2 µM; Km [14]: 8.3 µM; Km [15]: 13 µM; Km [16]: 56 µM; Km [17]: 5.4 µM; Km [18]: 2.7 µM; Km [19]: 23.5 µM; Km [20]: 2 µM; Km [21]: 76.5 µM; Km [22]: 6.2 µM
